Measured values taken from publication PMC10131263 (Chemical & Biomedical Imaging, 2023).

How the values were obtained:
MMP-13 expressing SFs = test: Fluorescence microscopy of beacon uptake and activation, SFs; format: cell-based, human; details: 2.5 μM, 24 h incubation, fluorescence microscopy Cy5 channel
Procedure, shortened: (§1)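 Cells (patient-derived SFs or donated HUVECs) seeded at 5 × 10^3 per well in 8-chamber slides. After 24 h the medium was changed and test compound added to 2.5 µM final for a further 24 h. Cells washed, fixed in 4% paraformaldehyde for 20 min and mounted with DAPI. Imaged on an inverted microscope: Cy5 620/60 ex, 665 long-pass em; exposure 200 ms for SFs, 1500 ms for HUVECs.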

HUVECs = test: Fluorescence microscopy of beacon uptake and activation, HUVECs; format: cell-based, human; details: 2.5 μM, 24 h incubation, fluorescence microscopy Cy5 channel
Procedure, shortened: as §1

Pyro-glgfrvgk-BHQ3 [DPPMMP13B]
Intracellular pyro fluorescence in MMP-13 + SFs (MMP-13 expressing SFs): negligible fluorescence | Intracellular pyro fluorescence in HUVECs (negligible MMP-13 expression) (HUVECs): negligible fluorescence
